Test results taken from ChEMBL document CHEMBL4513216, “Probing the Open Global Health Chemical Diversity Library for Multistage-Active Starting Points for Next-Generation Antimalarials” (ACS Infect Dis, 2020).

Test: Toxicity liver stage against HepG2, at 10uM
Assay type: cell-based
Design: test concentration 10 uM, cell line HepG2-A16-CD81EGFP
Settings: human, HepG2-A16-CD81EGFP cells; read-out: INHIBITION
Outline: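 Uninfected HepG2-A16-CD81EGFP cells, 3 × 10^3 per well, 1536-well, plated on prespotted compound at 10 μM final, parasite-free screening media added to match infected plates; puromycin 10 μM positive, DMSO 0.5% negative; run in parallel with 48 h PbLuc assay at 37 °C, 5% CO2; viability by CellTiter-Glo luminescence, normalized to controls.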

Compound | cytotoxicity at 10 µM
O=C(c1ccccc1)N(CC1CC1)c1cccnc1 | 7.27%
CC(C)Cc1nc(NC(=O)c2cc(-c3cccnc3)n[nH]2)n[nH]1 | 2.34%
CCS(=O)(=O)NCC1CCN(c2cnccn2)CC1 | 10.3%
Cc1ccc2c(n1)N(Cc1cccnc1)CCN(C(=O)C1CC=CC1)C2 | 8.07%
CN(Cc1cccnc1)[C@@H]1CN(c2ncc(F)cn2)[C@@H]2CCCO[C@H]12 | 0.559%
Cc1cnc(N2C(=O)CSC2c2ccc(N(C)C)cc2)s1 (stereo not given) | 6.07%
Cc1nn2c(=O)/c(=C\c3cccs3)sc2nc1=O | 7.19%
CC(C)(CO)NCc1nn(Cc2ccccc2)nc1-c1ccccc1 | -6.69%
NC(=O)c1c(-c2ccc(Cl)cc2)csc1NC(=O)CCC(=O)O | 13.8%
Clc1ccc(-n2nnnc2C2(NCc3ccco3)CCCCC2)cc1 | 15.7%
CCOCCCNC(=O)c1cc(C)nc(N2CCCCC2)n1 | 8.52%
COCc1cccc(S(=O)(=O)N2CCSCC2)c1 | 8.19%
CCC(=O)Nc1nnc(CCOc2ccc(OC)cc2)s1 | 6.31%
Cc1cc(C)n(CCC(=O)N2CCC(c3nc(C(C)C)no3)CC2)n1 | -16.1%
CNc1cnc(CC2COCCN(CCOc3ccccc3)C2)cn1 (stereo not given) | -0.257%
CSCC[C@@H]1CN2CCC[C@H]2CN1Cc1coc2ccc(C)cc2c1=O | 2.89%
CN(CC1(O)CCCN(c2ccccn2)C1)C(=O)CCc1cccs1 (stereo not given) | -26.9%
Cc1cc2cc(C(=O)N[C@@H]3CC[C@@H](N4CCNC(=O)C4)[C@@H]3O)ccc2o1 | -5%
CN(C)C(=O)CN1CCCCC1c1nc(N)ncc1-c1cccc(F)c1 (stereo not given) | -3.68%
CS(=O)(=O)N1Cc2ccccc2CC2(CCN(Cc3ccccn3)C2)C1 (stereo not given) | 4.51%
CN1CCC2(Cc3ccccc3CN(C(=O)CCN)C2)C1 (stereo not given) | 0.17%
CCOc1nnc(CN(CC)CC(=O)NC(C)C)s1 | 3.88%

Compound | cytotoxicity at 10 µM
O=S(=O)(CCCn1cncn1)Cc1ccc(F)cc1Cl | 7.49%
CCOCCOC(C)C(=O)Nc1ccnn1-c1ccccc1C (stereo not given) | -0.308%
CCNC(=O)NC1CCC(Oc2ccccc2C#N)CC1 (stereo not given) | -9.08%
CCc1nc(NS(=O)(=O)c2cccc(F)c2C)no1 | 5.18%
Cn1cc(C(=O)Nc2cccc(-c3ccc4c(c3)CCO4)n2)ccc1=O | 3.72%
CN(C1CCCCC1)S(=O)(=O)N1CCN(Cc2ccco2)CC1 | -81.7%
c1ncn(Cc2ccc(CNCc3ccc4c(c3)OCCO4)cc2)n1 | -1.66%
CCCSCC(=O)NCc1cccc(CN(C)CC)c1 | -0.823%
O=C(CCn1cnc2ccccc21)N1CCN2CCCCC2C1 (stereo not given) | -4.34%
COc1cccc(CNC(=O)C(C)N2CC(n3nc(C)cc3C)C2)c1 (stereo not given) | 0.868%
O=C(Nc1ccccc1)C1CCCN(C(=O)Cn2cncn2)C1 (stereo not given) | 16.3%
NCC(CO)Cc1ccc(C(F)(F)F)cc1 (stereo not given) | 4.42%
O=C(NCCCC(=O)N1Cc2ccccc2C1)NCc1nccs1 | -1.37%
Cc1nc(CNC(C)c2cccc(S(=O)(=O)N(C)C)c2)no1 (stereo not given) | 0.956%
CCOc1cncc(N2CCN(c3ccccc3O)CC2)n1 | 25.7%
COc1ccc(CC(=O)NCCn2nc3ccccn3c2=O)cc1 | -8.61%
CCOc1ccc(NC(=O)N2CCNC(=O)C2)c(C(F)(F)F)c1 | 7.09%
CN(Cc1ccc(F)cc1C#N)CC(F)(F)F | 4.28%
COc1cc(CN(C)C(=O)Nc2cc(C)on2)ccc1SC | -10.7%
CNC(=O)c1cnc(/C=C/c2ccc(OC)c(O)c2)s1 | -11.1%
CCCn1nc2c(cc1=O)CN(Cc1cc(C)on1)CC2 | -13.9%
CNC(=O)NCC1CCC2(CCN(C(=O)c3ccccc3)CC2)CO1 (stereo not given) | -97.2%

Compound | cytotoxicity at 10 µM
O=C([C@@H]1CCCO1)N1CCN(Cc2ccncc2)c2ncccc2C1 | -95.7%
Cc1nc(-c2nc(C(=O)N(C)C)c3ccccn23)cn1C(C)C | -121%
O=C(c1cccs1)N1CC[C@@H]2[C@H]1CCC(=O)N2c1ccccc1 | -97.5%
CCc1ncc(C(=O)N2CCCOC(Cn3cccn3)C2)cn1 (stereo not given) | -0.95%
COc1cccc2ccc(CN3CCN(c4ncccn4)CC3)nc12 | -2.13%
CC(C)c1cc(C(=O)N2CCCC3(CCNC3)C2)no1 (stereo not given) | 5.28%
COCCN1CCC(C(=O)N(C)Cc2c[nH]c3ccc(C)cc23)C1 (stereo not given) | -13.2%
CC(=O)Nc1ccc2nc(-c3nccn3CCCN(C)C)ccc2c1 | -6.07%
NC(=O)Cn1ccnc1C1CCCN(CCSc2ccccc2)C1 (stereo not given) | -2.65%
Cn1c(Cn2ncc(N3CCCCC3)cc2=O)nc2ccccc21 | 6.01%
COc1ccc(CN2CCC3(CC2)C(C(=O)O)CC(=O)N3C)cc1Cl (stereo not given) | -5.66%
CCSCCNC(=O)c1cnc(-c2ccccc2)nc1O | -1.54%
O[C@@]1(Cn2cnc(Cl)c2Cl)CCCN2CCCC[C@@H]21 | -1.88%
COc1cccc(Cl)c1-c1cc(CN)ccc1F | -5.3%
CCN(CC)C(=O)N1CCN(Cc2cnc(C)nc2)[C@H]2CS(=O)(=O)C[C@H]21 | -8.84%
Cc1nn(C)c2nc(N(C)CCN(C)C3CCCC3)sc12 | 3.55%
O=C1CC(NCc2ncc[nH]2)CN1CCc1cccc(Cl)c1 (stereo not given) | -0.745%
Cc1c[nH]c(CN2CCCCC2CCc2cccc(O)c2)c(C)c1=O (stereo not given) | -14.6%
CCc1noc(CN(CC)C(=O)c2ccc3ncsc3c2)n1 | 12.2%
CNc1cc(C)nc(N2CCN(Cc3ccccc3)CC(O)C2)n1 (stereo not given) | -4.21%
CC(C)[C@]1(O)CN(C(=O)CNC(N)=O)C[C@H]1C | 5.69%
Cc1nc2c(c(NCc3cnc4c(c3)CCC4)n1)CNC2 | -3.57%

Compound | cytotoxicity at 10 µM
CCCN1CCN(Cc2cn(CCC(N)=O)c3ccccc23)CC1 | 4.7%
CC(C)c1ccc(N2CCc3onc(-c4ccc(F)c(F)c4)c3C2)nn1 | 0.324%
Fc1cccc(Cl)c1Cn1ncnc1CSCCN1CCCC1 | -0.454%
O=C(NCCN1CCOC1=O)c1ccc2sccc2c1 | 12.9%
Cc1ccccc1N1CCCN(CC2(O)CCCNC2)CC1 (stereo not given) | -6.1%
Cc1ccc(C)c(C(NC2CCCC2)c2cccnc2)c1 (stereo not given) | 23.5%
CN(C)C[C@@H]1CN(C(=O)c2cc(F)ccc2F)C[C@@H]1CO | 7.45%
Cc1[nH]c2ccc(CNC(=O)c3ccc(CN4CCCC4)o3)cc2c1C | -2.5%
O=C(NCCc1ccncc1)C1CCN(Cc2ccco2)CC1 | 26.1%
CCCc1cc(C(=O)N2CCCC2c2cccnc2)[nH]n1 (stereo not given) | -9.81%
CCCS(=O)(=O)N1CCN(c2cc(-n3cnc(C)c3C)nc(C)n2)CC1 | -8.51%
Cc1nccn1C1CCCN(C(=O)c2ccc3nncn3c2)C1 (stereo not given) | -2.42%
Cc1nc(CN(C)C2CCCN(Cc3noc(C4CC4)n3)C2)oc1C (stereo not given) | -2.34%
Cc1nccc(C(=O)N2CCCC(c3cc(C(F)(F)F)[nH]n3)C2)n1 (stereo not given) | -4.59%
O=C(c1nn(-c2ccccc2F)cc1O)N1CCC2(CC1)OCCO2 | -3.24%
Cc1noc(C)c1CN(C)C(=O)NC1CCC(O)CC1 (stereo not given) | -9.21%
CC(C)c1noc(CCCC(=O)N2CCN(Cc3ccccn3)CC2)n1 | -1.79%
CCNc1cc2c(nn1)CCN(C(=O)c1cc(C)no1)C2 | -14.5%
CCn1ncc2c1CCCC2NCc1cccc2c1OCCCO2 (stereo not given) | -13.4%
Cc1ccc(CNC(C)c2ccc(OCC(=O)NC3CC3)cc2)o1 (stereo not given) | 2.07%
CCOc1ccc(C(=O)N2CCCCC2Cn2nc(C)cc2C)cn1 (stereo not given) | 6.6%
Cc1nc(C)n(CC2CCCN(CCCOc3ccc(F)cc3)C2)n1 (stereo not given) | -3.08%

Compound | cytotoxicity at 10 µM
O=C(c1ccc2c(c1)COC2)N1CCC(Nc2cccnn2)CC1 | -13.1%
O=C(NCCC1=CCCCC1)NCc1nnc2n1CCC2 | -5.6%
CC(C)(C)c1ncc(C(=O)NCCS(N)(=O)=O)s1 | -9.58%
CCc1cnc(CN(C(C)=O)C2CCN(CCc3cccs3)C2)o1 (stereo not given) | -6.78%
COc1ccc(C2=CCN(C(=O)C3CC(=O)N(C4CC4)C3)CC2)cc1 (stereo not given) | -6.66%
CN1CCN(C(=O)c2ccc(=O)n(C)c2)Cc2ccccc21 | -10.2%
CC(C)c1ncc2c(n1)CN(Cc1nc(Cc3ccccc3)no1)CC2 | -14.6%
O=C(Nc1nccs1)N(CCO)Cc1ccsc1 | 1.4%
Cc1ccc(C)c(NC(=O)N(C)Cc2cnn(C)c2)c1 | -3.02%
c1csc(-c2noc(CCCN3CCCC3Cn3cccn3)n2)c1 (stereo not given) | -7.47%
COCCNC(=O)Nc1ccc(F)c(C(N)=O)c1 | -6.46%
Cc1cnn(CC2CCCCN2C(=O)c2cc(Cl)c[nH]2)c1 (stereo not given) | -5.4%
c1cc(-c2nc(CN3CCn4c(nnc4C4CC4)C3)cs2)cs1 | -2.22%
Cc1oncc1C(=O)N[C@@H]1CN(C2CCC2)C[C@@H]2CCCO[C@@H]21 | -109%
COC1CCC[C@@H]2CN(Cc3csc(C)n3)C[C@H]12 (stereo not given in full) | -110%
O=C(NCCc1cccs1)[C@H]1CO[C@H]2CCNC[C@H]2C1 | 2.11%
COc1ccc(CN2CC[C@H]3[C@H]2CCN3C(=O)c2cnn(C)c2)cc1 | 7.9%
Cn1ccnc1CN1C[C@@H]2[C@@H](C1)OCC(=O)N2CC1CCCC1 | -4.48%
Cc1nc(CN2C[C@@H]3CN(C(=O)c4cccn4C)C[C@@H]3C2=O)cs1 | 1.88%
O=C(COC1CCCC1)N1C[C@@H]2COC[C@]2(COc2cccnc2)C1 | -99.4%
Cn1cc(CN2C[C@@H]3COC[C@@H](C(=O)N4CCCCO4)[C@@H]3C2)cn1 | -1.57%
Cc1ccccc1CC(=O)N1C[C@@H]2CC[C@H]1CN(Cc1cccnc1)C2 | -2.36%
